Source: ChEMBL document CHEMBL1144523, “Synthetic cryptolepine inhibits DNA binding of NF-kappaB” (Bioorg Med Chem, 2007)
Counter-ions that a name gives are not always drawn. Values belong to the molecule of their own block, whether it stands above or below them. Activity calls are given as the source filed them. No cut-off for these calls is given here.

Legend:
HEK293 = assay: Inhibition of NF-kappaB-mediated gene transcription in HEK293 cells by luciferase reporter gene assay; format: cell-based; settings: Homo sapiens
How it was run: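 HEK293 cells were transfected with pNF-κB-luc by Ca²⁺-phosphate, reseeded at 15,000 cells/well and grown for 16 h. They were pretreated with compound for 30 min, then stimulated with TNF-α 1 ng/ml for 6 h. Lysates were assayed for luciferase by luminometer. Data are means ± SD of at least four experiments in triplicate, ANOVA/Dunnett.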

RAW [1] = assay: Effect on IkappaB phosphorylation in LPS-stimulated mouse RAW 264.7 cells […]; format: cell-based
RAW [2] = assay: Effect on IkappaB degradation in LPS-stimulated mouse RAW 264.7 cells administered at 10 uM for 30 mins […]; format: functional, cell-based
How it was run: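 RAW 264.7 cells were pretreated with 10 µM compound for 30 min, then stimulated with LPS for the indicated times. Cells were lysed in SDS buffer, run on 10–12% gels and blotted to PVDF. Blots were probed for phospho-IκB, IκB after stripping, and tubulin, with ECL detection. Densitometric p-IκB/IκB ratios are given as fold of unstimulated control; three independent experiments, means ± SD.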

RAW [3] = assay: Inhibition of DNA binding of NF-kappaB in LPS-stimulated mouse RAW 264.7 cells administered at 5 uM […] by EMSA; format: cell-based
How it was run: (§1)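 RAW 264.7 cells were pretreated with compound for 30 min, then stimulated with LPS (100 ng/ml in methods) for 60 min. Nuclear extracts were made by hypotonic HEPES swelling with NP-40, then hypertonic 0.4 M NaCl extraction. Equal nuclear protein was incubated with labelled NF-κB probe for 30 min at room temperature, resolved on a 4.5% native gel and imaged by phosphorimager.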

[4] = biological target: Transcription factor p65 (Mus musculus) (UniProt Q04207); assay: Inhibition of […]/NFkappaB nuclear translocation in LPS-stimulated mouse RAW 264.7 cells administered at 10 uM for 30 mins after LPS challenge; format: cell-based
How it was run: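 RAW 264.7 cells were grown on gelatine-coated coverslips and preincubated with 10 µM compound for 30 min, then given LPS for 30 min. Cells were fixed in 2% formalin, permeabilized with 0.2% Triton X-100 and blocked in 5% BSA. They were stained with anti-p65 (1:50, 2 h, room temperature) plus FITC secondary (1 h) and imaged by confocal microscopy at 488 nm excitation.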

RAW [5] = assay: Inhibition of DNA binding of NF-kappaB in LPS-stimulated mouse RAW 264.7 cells administered at 10 uM […] by EMSA; format: cell-based; how it was run: as §1
RAW [6] = assay: Inhibition of DNA binding of NF-kappaB isolated from LPS-stimulated mouse RAW 264.7 cells administered at 250 uM after 30 mins by EMSA; format: cell-free
How it was run: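 Nuclei from LPS-stimulated RAW 264.7 macrophages served as the source of active NF-κB. Equal amounts of nuclear protein were incubated with compound for 30 min, with or without 2 mM DTT. Radiolabelled NF-κB consensus probe was then added for 30 min at room temperature. Complexes were resolved on a 4.5% native gel and imaged by phosphorimager.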

RAW [7] = assay: Inhibition of LPS-stimulated nitric oxide production in mouse RAW 264.7 cells at 5 uM after 20 hrs relative to control; format: functional
How it was run: (§2)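 RAW 264.7 cells were seeded in 96-well plates and cultured for 2 days. Compound was added, then LPS immediately after, for 20 h. Nitrite in the supernatant was measured by Griess reaction (sulfanilamide plus N-(1-naphthyl)ethylenediamine) at 550 nm against a 620 nm reference, quantified from a sodium nitrite standard curve. Runs were in triplicate; data are means ± SD of six independent experiments, ANOVA/Dunnett.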

RAW [8] = assay: Inhibition of LPS-stimulated nitric oxide production in mouse RAW 264.7 cells at 10 uM after 20 hrs relative to control; format: functional; how it was run: as §2
[9] = Cytotoxicity against mouse RAW 264.7 cells; format: cell-based
How it was run: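 RAW 264.7 cells (DMEM, 10% heat-inactivated FBS, passages 5–20) were first run through the 20 h LPS nitrite assay. Attached cells were then stained with 0.5% Crystal Violet in 20% methanol. Bound dye was dissolved in 50% 1 M sodium citrate/50% ethanol and absorbance read at 540 nm.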

Transcription factor p65 (Mus musculus), sequence (Q04207 whole entry): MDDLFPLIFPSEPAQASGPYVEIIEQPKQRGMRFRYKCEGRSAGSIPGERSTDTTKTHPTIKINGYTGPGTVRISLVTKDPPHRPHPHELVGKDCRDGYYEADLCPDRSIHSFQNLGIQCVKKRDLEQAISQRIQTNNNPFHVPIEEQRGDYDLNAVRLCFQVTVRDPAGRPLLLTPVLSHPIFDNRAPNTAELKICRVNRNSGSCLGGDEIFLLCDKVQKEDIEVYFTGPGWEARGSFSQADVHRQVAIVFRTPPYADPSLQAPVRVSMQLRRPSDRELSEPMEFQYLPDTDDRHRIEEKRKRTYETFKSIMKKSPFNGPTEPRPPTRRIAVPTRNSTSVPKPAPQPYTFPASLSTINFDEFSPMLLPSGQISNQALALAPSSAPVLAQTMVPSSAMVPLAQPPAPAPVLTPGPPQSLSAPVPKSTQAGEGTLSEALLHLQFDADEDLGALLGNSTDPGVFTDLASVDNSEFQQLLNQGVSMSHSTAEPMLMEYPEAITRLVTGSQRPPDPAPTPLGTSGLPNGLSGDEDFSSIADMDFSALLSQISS

Activity [4]: inactive
SMILES: C[n+]1c2ccccc2cc2[n-]c3ccccc3c21
Activity (HEK293): Dose-dependent effect
Activity (RAW [1]): inactive
Activity (RAW [2]): inactive
Activity (RAW [3]): Active
Activity (RAW [5]): Active
Activity (RAW [6]): Active

SMILES: C[n+]1c2ccccc2cc2[n-]c3ccccc3c21 [CRYPTOLEPINE HYDROCHLORIDE]
inhibition at 5 µM (RAW [7]): 30%
inhibition at 10 µM (RAW [8]): 50%

Activity [4]: Active
SMILES: C=C1C(=O)O[C@@H]2C3O[C@]3(C)CC/C=C(\C)CC[C@@H]12 (some centres not stated)
Activity (RAW [3]): Active

SMILES: C[n+]1c2ccccc2cc2[n-]c3ccccc3c21 [CRYPTOLEPINE]
Activity [9]: Active
